ChEMBL document CHEMBL4373647, “Design, synthesis, and antimicrobial evaluation of 1,4-dihydroindeno[1,2-c]pyrazole tethered carbohydrazide hybrids: exploring their in silico ADMET, ergosterol inhibition and ROS inducing potential” (Medchemcomm, 2019)
Values after ≈ are worked out from the molar mass of the structure shown.

Legend:
Format in all cases: functional
[1] = system: Bacillus subtilis; experiment: Antibacterial activity against Bacillus subtilis MTCC 121 assessed as inhibition of bacterial growth incubated for 24 hrs by agar well diffusion method; conditions: MTCC 121, 24 h
In short: (§1)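 Strains from MTCC; inoculum at 0.5 McFarland spread on Mueller-Hinton agar; 6 mm wells loaded with compound over 125–0.97 µg/mL; ciprofloxacin positive control (same range), DMSO negative control. Plates held 24 h at 37 °C; MIC taken as lowest concentration giving a clear inhibition zone. Triplicate runs, mean MIC reported.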

[2] = system: Staphylococcus aureus; experiment: Antibacterial activity against Staphylococcus aureus MLS-16 MTCC 2940 assessed as inhibition of bacterial growth incubated for 24 hrs by agar well diffusion method; conditions: MLS-16 MTCC 2940, 24 h; in short: as §1
[3] = system: Micrococcus luteus; experiment: Antibacterial activity against Micrococcus luteus MTCC 2470 assessed as inhibition of bacterial growth incubated for 24 hrs by agar well diffusion method; conditions: MTCC 2470, 24 h; in short: as §1
[4] = system: Raoultella planticola; experiment: Antibacterial activity against Klebsiella planticola MTCC 530 assessed as inhibition of bacterial growth incubated for 24 hrs by agar well diffusion method; conditions: MTCC 530, 24 h; in short: as §1
[5] = system: Staphylococcus aureus; experiment: Antibacterial activity against Staphylococcus aureus MTCC 96 assessed as inhibition of bacterial growth incubated for 24 hrs by agar well diffusion method; conditions: MTCC 96, 24 h; in short: as §1
[6] = system: Candida albicans; experiment: Antifungal activity against Candida albicans MTCC 3017 assessed as inhibition of fungal growth incubated for 24 hrs by agar well diffusion method; conditions: MTCC 3017, 24 h
In short: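 Candida strains from MTCC, pre-cultured and spread on Mueller Hinton agar. Wells received compound dissolved in 10% DMSO, 125–0.97 µg/mL; miconazole standard over the same range, DMSO negative control. After 24 h at 37 °C, MIC was read as the lowest concentration giving an inhibition zone. Duplicate experiments, means given.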

[7] = system: Pseudomonas aeruginosa; experiment: Antibacterial activity against Pseudomonas aeruginosa MTCC 2453 assessed as inhibition of bacterial growth incubated for 24 hrs by agar well diffusion method; conditions: MTCC 2453, 24 h; in short: as §1
[8] = system: Escherichia coli; experiment: Antibacterial activity against Escherichia coli MTCC 739 assessed as inhibition of bacterial growth incubated for 24 hrs by agar well diffusion method; conditions: MTCC 739, 24 h; in short: as §1

Row | SMILES | MIC [1] | MIC [2] | MIC [3] | MIC [4] | MIC [5] | MIC [6] | MIC [7] | MIC [8]
1 | O=C(N/N=C/c1ccc(Br)cc1)c1n[nH]c2c1Cc1cc(F)ccc1-2 | 7.8 µg/mL (≈ 19.5 µM) | 15.6 µg/mL (≈ 39.1 µM) | > 125 µg/mL | > 125 µg/mL | 7.8 µg/mL (≈ 19.5 µM) | > 125 µg/mL | > 125 µg/mL | > 125 µg/mL
2 | COc1ccc(/C=N/NC(=O)c2n[nH]c3c2Cc2ccccc2-3)cc1OC | > 125 µg/mL | > 125 µg/mL | > 125 µg/mL | > 125 µg/mL | > 125 µg/mL | > 125 µg/mL | > 125 µg/mL | > 125 µg/mL
3 | COc1ccc(/C=N/NC(=O)c2n[nH]c3c2Cc2cc(F)ccc2-3)cc1OC | > 125 µg/mL | 3.9 µg/mL (≈ 10.3 µM) | > 125 µg/mL | > 125 µg/mL | > 125 µg/mL | > 125 µg/mL | > 125 µg/mL | > 125 µg/mL
4 | COc1ccc2c(c1)Cc1c(C(=O)N/N=C/c3ccc(O)cc3)n[nH]c1-2 | 7.8 µg/mL (≈ 22.4 µM) | 7.8 µg/mL (≈ 22.4 µM) | 3.9 µg/mL (≈ 11.2 µM) | > 125 µg/mL | 7.8 µg/mL (≈ 22.4 µM) | > 125 µg/mL | > 125 µg/mL | > 125 µg/mL
5 | COc1ccc2c(c1)Cc1c(C(=O)N/N=C/c3ccc(OC)c(OC)c3)n[nH]c1-2 | 7.8 µg/mL (≈ 19.9 µM) | 7.8 µg/mL (≈ 19.9 µM) | 3.9 µg/mL (≈ 9.94 µM) | > 125 µg/mL | 3.9 µg/mL (≈ 9.94 µM) | > 125 µg/mL | > 125 µg/mL | > 125 µg/mL
6 | O=C(N/N=C/c1c(F)cc(F)cc1F)c1n[nH]c2c1Cc1ccccc1-2 | 15.6 µg/mL (≈ 43.8 µM) | > 125 µg/mL | > 125 µg/mL | > 125 µg/mL | > 125 µg/mL | > 125 µg/mL | > 125 µg/mL | > 125 µg/mL
7 | O=C(N/N=C/c1c(F)cc(F)cc1F)c1n[nH]c2c1Cc1cc(F)ccc1-2 | 7.8 µg/mL (≈ 20.8 µM) | 3.9 µg/mL (≈ 10.4 µM) | > 125 µg/mL | > 125 µg/mL | 7.8 µg/mL (≈ 20.8 µM) | 31.2 µg/mL (≈ 83.4 µM) | > 125 µg/mL | > 125 µg/mL
8 | O=C(N/N=C/c1ccc(Cl)cc1)c1n[nH]c2c1Cc1ccccc1-2 | 7.8 µg/mL (≈ 23.2 µM) | 3.9 µg/mL (≈ 11.6 µM) | > 125 µg/mL | > 125 µg/mL | 3.9 µg/mL (≈ 11.6 µM) | > 125 µg/mL | > 125 µg/mL | 7.8 µg/mL (≈ 23.2 µM)
9 | COc1cc(/C=N/NC(=O)c2n[nH]c3c2Cc2cc(F)ccc2-3)ccc1O | > 125 µg/mL | 3.9 µg/mL (≈ 10.6 µM) | > 125 µg/mL | > 125 µg/mL | > 125 µg/mL | 31.2 µg/mL (≈ 85.2 µM) | > 125 µg/mL | > 125 µg/mL
